According to PMC12377187 (RSC Advances, 2025):
Like-named read-outs stand apart in the source and are kept apart here.

Tests used:
[1] = system: MDA-MB-231 – human breast cancer cell line; assay: MTT cytotoxicity, MDA-MB-231 cell line; assay type: cell-based; conditions: MDA-MB-231, 72 h, read-out: IC50 MDA-MB-231
How it was run: (§1)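 Cells seeded at 5000 per well in Eagle's MEM with 10% fetal calf serum, 2 mM L-glutamine, penicillin and streptomycin, then pre-incubated 24 h at 37 °C, 5% CO2. A concentration series of test compound in DMSO, with a reference drug, was applied for 72 h. MTT added for 4 h at 37 °C, formazan dissolved in ethanol, OD read at 570 nm. Inhibition calculated against blank and control absorbances.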

[2] = system: RD – rhabdomyosarcoma cell line; assay: MTT cytotoxicity, RD cell line; assay type: cell-based; conditions: 72 h
How it was run: as §1

SW620 cell line = conditions: cited from earlier work
HT-29 cell line = conditions: cited from earlier work
[3] = Rhabdomyosarcoma cell, read-out: IC50 RD, MTT, 72 h, mean ± SD
[4] = read-out: IC50 RD, MTT, mean ± SD

## O=c1c2cc(Cl)ccc2nc(-c2ccccc2)n1N=Cc1ccc([N+](=O)[O-])cc1 [Compound 2, 6-Chloro-3-((4-nitrobenzylidene)amino)-2-phenyl-4(3H)-quinazolone]
[1]
  IC50: 104 ± 3.63 µM
[2]; [3]
  IC50: 151 ± 2.06 µM

## O=c1c2cc(Cl)ccc2nc(-c2ccccc2)n1N=Cc1ccc(Cl)c(Cl)c1 [Compound 3, 6-Chloro-3-((3,4-dichlorobenzylidene)amino)-2-phenyl-4(3H)-quinazolone]
[1]
  IC50: 91.5 ± 1.47 µM
[2]; [3]
  IC50: 246 ± 24.3 µM

## O=c1c2cc(Cl)ccc2nc(-c2ccccc2)n1N=Cc1ccc(F)cc1 [Compound 4, 6-Chloro-3-((4-fluorobenzylidene)amino)-2-phenyl-4(3H)-quinazolone]
[1]
  IC50: 21.6 ± 1.11 µM
[2]; [3]
  IC50: 235 ± 8.29 µM

## O=c1c2cc(Cl)ccc2nc(-c2ccccc2)n1N=Cc1c(F)cccc1Cl [Compound 5, 6-Chloro-3-((2-chloro-6-fluorobenzylidene)amino)-2-phenyl-4(3H)-quinazolone]
[1]
  IC50: 148 ± 5.64 µM
[2]; [3]
  IC50: 14.7 ± 0.68 µM

## O=c1c2cc(Cl)ccc2nc(-c2ccccc2)n1N=Cc1ccc2c(c1)OCO2 [Compound 6, 3-((Benzo[d][1,3]dioxol-5-ylmethylene)amino)-6-chloro-2-phenyl-4(3H)-quinazolone]
[1]
  IC50: 10.6 ± 0.67 µM
[2]; [3]
  IC50: 50 to 55 µM
[2]; [4]
  IC50: 54.5 ± 0.81 µM

## O=c1c2cc(Cl)ccc2nc(-c2ccccc2)n1N=Cc1ccc(Br)cc1O [Compound 7, 3-((4-Bromo-2-hydroxybenzylidene)amino)-6-chloro-2-phenyl-4(3H)-quinazolone]
[1]
  IC50: 8.79 ± 0.34 µM
[2]; [3]
  IC50: 50 to 55 µM
[2]; [4]
  IC50: 51.6 ± 1.19 µM

## CN(C)c1ccc(C=Nn2c(-c3ccccc3)nc3ccc(Cl)cc3c2=O)cc1 [Compound 8, 6-Chloro-3-((4-(dimethylamino)benzylidene)amino)-2-phenyl-4(3H)-quinazolone]
[1]
  IC50: 101 ± 3.75 µM
[2]; [3]
  IC50: 198 ± 18.9 µM

## O=c1c2cc(Cl)ccc2nc(-c2ccccc2)n1N=Cc1cccc(O)c1 [Compound 9, 6-Chloro-3-((3-hydroxybenzylidene)amino)-2-phenyl-4(3H)-quinazolone]
[1]
  IC50: 84.4 ± 1.26 µM
[2]; [3]
  IC50: 254 ± 14.2 µM

## CCOc1ccc(C=Nn2c(-c3ccccc3)nc3ccc(Cl)cc3c2=O)cc1O [Compound 10, 6-Chloro-3-((4-ethoxy-3-hydroxybenzylidene)amino)-2-phenyl-4(3H)-quinazolone]
[1]
  IC50: 85.5 ± 2.32 µM
[2]; [3]
  IC50: 430 ± 72.9 µM

## O=c1c2cc(Cl)ccc2nc(-c2ccccc2)n1N=Cc1ccc(Cl)cc1Cl [Compound 11, 6-Chloro-3-((2,4-dichlorobenzylidene)amino)-2-phenyl-4(3H)-quinazolone]
[1]
  IC50: 99.4 ± 1.76 µM
[2]; [3]
  IC50: 251 ± 25.5 µM

## O=c1c2cc(Cl)ccc2nc(-c2ccccc2)n1N=Cc1ccccc1Cl [Compound 12, 6-Chloro-3-((2-chlorobenzylidene)amino)-2-phenyl-4(3H)-quinazolinone]
[1]
  IC50: 321 ± 51.8 µM
[2]; [3]
  IC50: 126 ± 6.2 µM

## COc1ccc(C=Nn2c(-c3ccccc3)nc3ccc(Cl)cc3c2=O)cc1OC [Compound 13, 6-Chloro-3-((3,4-dimethoxybenzylidene)amino)-2-phenyl-4(3H)-quinazolone]
[1]
  IC50: 139 ± 4.04 µM
[2]; [3]
  IC50: 130 ± 10.4 µM

## O=c1c2cc(Cl)ccc2nc(-c2ccccc2)n1N=Cc1cccnc1 [Compound 14, 6-Chloro-2-phenyl-3-((pyridin-3-ylmethylene)amino)-4(3H)-quinazolone]
[1]
  IC50: 262 ± 43.9 µM
[2]; [3]
  IC50: 136 ± 17 µM

## O=c1c2cc(Cl)ccc2nc(-c2ccccc2)n1N=Cc1ccco1 [Compound 15, 6-Chloro-3-((furan-2-ylmethylene)amino)-2-phenyl-4(3H)-quinazolone]
[1]
  IC50: 56.6 ± 5.37 µM
[2]; [3]
  IC50: 38.6 ± 1.07 µM

## O=c1c2cc(Cl)ccc2nc(-c2ccccc2)n1N=Cc1cccc([N+](=O)[O-])c1 [Compound 16, 6-Chloro-3-((3-nitrobenzylidene)amino)-2-phenyl-4(3H)-quinazolone]
[1]
  IC50: 301 ± 27.1 µM
[2]; [3]
  IC50: 82.3 ± 1.99 µM

## CCOc1ccc(C=Nn2c(-c3ccccc3)nc3ccc(Cl)cc3c2=O)cc1 [Compound 17, 6-Chloro-3-((4-ethoxybenzylidene)amino)-2-phenyl-4(3H)-quinazolone]
[1]
  IC50: 194 ± 8.83 µM
[2]; [3]
  IC50: 376 ± 8.08 µM

## COc1cccc(C=Nn2c(-c3ccccc3)nc3ccc(Cl)cc3c2=O)c1 [Compound 18, 6-Chloro-3-((3-methoxybenzylidene)amino)-2-phenyl-4(3H)-quinazolone]
[1]
  IC50: 329 ± 47.2 µM
[2]; [3]
  IC50: 84.8 ± 9.35 µM

## O=c1c2cc(Cl)ccc2nc(-c2ccccc2)n1N=Cc1ccccc1O [Compound 19, 6-Chloro-3-((2-hydroxybenzylidene)amino)-2-phenyl-4(3H)-quinazolone]
[1]
  IC50: 37.5 ± 0.63 µM
[2]; [3]
  IC50: 51.1 ± 0.99 µM

## COc1ccc(C=Nn2c(-c3ccccc3)nc3ccc(Cl)cc3c2=O)cc1O [Compound 20, 6-Chloro-3-((3-hydroxy-4-methoxybenzylidene)amino)-2-phenyl-4(3H)-quinazolone]
[1]
  IC50: 198 ± 13.3 µM
[2]; [3]
  IC50: 48.1 ± 3.97 µM

## O=c1c2cc(Cl)ccc2nc(-c2ccccc2)n1N=Cc1ccccc1 [Compound 21, 3-(Benzylideneamino)-6-chloro-2-phenyl-4(3H)-quinazolone]
[1]
  IC50: 121 ± 9.35 µM
[2]; [3]
  IC50: 143 ± 12.7 µM

## CC(=O)O[C@H]1C(=O)[C@@]2(C)[C@H]([C@H](OC(=O)c3ccccc3)[C@]3(O)C[C@H](OC(=O)[C@H](O)[C@@H](NC(=O)c4ccccc4)c4ccccc4)C(C)=C1C3(C)C)[C@]1(OC(C)=O)CO[C@@H]1C[C@@H]2O [PTX, paclitaxel, reference compound]
[1]
  IC50: 0.04 ± 0.02 µM
[2]; [3]
  IC50: 0.58 ± 0.01 µM

## O=c1[nH]cc(F)c(=O)[nH]1 [fluorouracil]
SW620 cell line
  inhibitory activity against SW620: 57.3%
HT-29 cell line
  inhibitory activity against HT-29: 34.1%
